Results reported in ChEMBL document CHEMBL1140383, “Synthesis of 5-nitro-2-furancarbohydrazides and their cis-diamminedichloroplatinum complexes as bitopic and irreversible human thioredoxin reductase inhibitors” (J Med Chem, 2005).

Assays:
Thioredoxin reductase [1] = target: T1, Thioredoxin reductase (Homo sapiens, UniProt Q16881+Q9NNW7+Q86VQ6); test: Inhibitory concentration (25 uM) against human thioredoxin reductase; assay type: protein assay
In short: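 Placental hTrxR screen in 100 mM sodium phosphate, 2 mM EDTA, pH 7.0. Mix held 500 μM NADPH, 200 μM DTNBA and 25 μM inhibitor. Reaction started with native enzyme. Thionitrobenzamide formation read at 416 nm over time, with and without inhibitor.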

[2] = target: T2, Glutathione reductase, mitochondrial (Homo sapiens, UniProt P00390); test: Inhibitory concentration against human glutathione reductase
T2 sequence (P00390 whole entry): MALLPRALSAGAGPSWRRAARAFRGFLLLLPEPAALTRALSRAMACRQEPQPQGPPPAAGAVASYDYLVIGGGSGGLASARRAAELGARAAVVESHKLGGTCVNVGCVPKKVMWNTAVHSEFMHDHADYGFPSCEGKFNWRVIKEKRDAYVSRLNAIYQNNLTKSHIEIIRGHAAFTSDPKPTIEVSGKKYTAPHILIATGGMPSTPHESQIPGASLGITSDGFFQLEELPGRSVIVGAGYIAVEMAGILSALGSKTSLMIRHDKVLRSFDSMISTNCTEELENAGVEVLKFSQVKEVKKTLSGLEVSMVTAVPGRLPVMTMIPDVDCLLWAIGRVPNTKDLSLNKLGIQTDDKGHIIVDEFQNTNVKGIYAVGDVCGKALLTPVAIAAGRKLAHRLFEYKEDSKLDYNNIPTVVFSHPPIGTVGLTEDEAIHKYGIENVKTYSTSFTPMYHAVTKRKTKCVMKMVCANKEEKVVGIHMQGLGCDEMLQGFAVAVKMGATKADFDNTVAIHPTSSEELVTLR

Thioredoxin reductase [3] = target: T1, Thioredoxin reductase; test: Inhibitory concentration against wild type human thioredoxin reductase (5 nM) pre-incubated for 10 min at 25 degree C in buffer in the presence of 200 uM NADPH; assay type: protein assay
In short: (§1)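 Placental wt-hTrxR (5 nM) preincubated 10 min at 25 °C with 200 μM NADPH and inhibitor (from 10 mM DMF stock) in 100 mM potassium phosphate, 2 mM EDTA, pH 7.4. Started with 3 mM DTNB; TNB formation read at 412 nm. DMF controls. IC50 from dose–response curves, mean of at least three determinations.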

Thioredoxin reductase [4] = target: T1, Thioredoxin reductase; test: Inhibitory concentration against wild type mutant human thioredoxin reductase (hTrxRdelta-16) pre-incubated for 10 min at 25 degree C in buffer in the presence of 200 uM NADPH; assay type: protein assay
In short: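 Truncated recombinant hTrxRΔ-16 preincubated 10 min at 25 °C with 200 μM NADPH and inhibitor in potassium phosphate/EDTA buffer, pH 7.4. Reaction started with 3 mM DTNB; TNB formation read at 412 nm. DMF controls. IC50 from dose–response curves.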

SK-MEL-25 [5] = test: Inhibitory concentration against SK-MEL-25 cell line; assay type: functional, cell-based, Homo sapiens
In short: (§2)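 Human tumour lines grown in DMEM at 37 °C under 5% CO2, seeded in 96-well plates. Dosed next day in quadruplicate with 1:2 serial dilutions, 50 to 0.8 μg/mL; platinum complexes from DMF stock, cisplatin in water. After 96 h cells fixed in 3% formaldehyde and stained with 1% crystal violet, absorbance at 595 nm. For MCF-7 the dye was eluted with ethanol/1% acetic acid before reading. IC50 from fitted dose–response curves.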

Thioredoxin reductase [6] = target: T1, Thioredoxin reductase; test: Inhibitory concentration against wild type mutant human thioredoxin reductase (Sec498Cys) (1.3 uM) pre-incubated for 10 min at 25 degree C in buffer in the presence of 100 uM NADPH; assay type: protein assay
In short: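 Recombinant hTrxR Sec498Cys (1.3 μM) preincubated 10 min at 25 °C with 100 μM NADPH and inhibitor in potassium phosphate/EDTA buffer, pH 7.4. Reaction started with 20 μM hTrxC72S; NADPH oxidation read at 340 nm. DMF controls. IC50 from dose–response curves, at least three determinations.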

Thioredoxin reductase [7] = target: T1, Thioredoxin reductase; test: Inhibitory concentration against wild type mutant human thioredoxin reductase (Sec498Cys) (100 nM) pre-incubated for 10 min at 25 degree C in buffer in the presence of 200 uM NADPH; assay type: protein assay
In short: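 Recombinant hTrxR Sec498Cys (100 nM) preincubated 10 min at 25 °C with 200 μM NADPH and inhibitor in potassium phosphate/EDTA buffer, pH 7.4. Started with 3 mM DTNB; absorbance read at 412 nm. DMF controls. IC50 from dose–response curves, mean of at least three determinations.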

Thioredoxin reductase [8] = target: T1, Thioredoxin reductase; test: Inhibitory concentration against wild type human thioredoxin reductase; assay type: protein assay; in short: as §1
MCF7 [9] = test: Inhibitory concentration against MCF-7 cell line; assay type: functional, cell-based, Homo sapiens; in short: as §2
Thioredoxin reductase [10] = target: T1, Thioredoxin reductase; test: Inhibitory concentration against wild type human thioredoxin reductase (30 nM) pre-incubated for 10 min at 25 degree C in phosphate buffer in the presence of 100 uM NADPH; assay type: protein assay
In short: as §1, with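 “(30” for “(5”, “100” for “200”, “20 μM hTrxC72S; NADPH oxidation” for “3 mM DTNB; TNB formation”, “340” for “412”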

Calu-6 [11] = test: Inhibitory concentration against Calu-6 cell line; assay type: functional, cell-based, Homo sapiens; in short: as §2
SK-MEL-25 [12] = test: Ratio of inhibition by compound against SK-MEL-25 cell line to inhibition by cisPt against SK-MEL-25 cell line; assay type: functional, cell-based; conditions: Homo sapiens
In short: (§3)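 Cytotoxicity in DMEM at 37 °C, 5% CO2, quadruplicate 1:2 dilutions (50 to 0.8 μg/mL), 96 h, crystal violet read at 595 nm. Value is the ratio of the complex IC50 to the cisplatin IC50 measured on the same line.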

MCF7 [13] = test: Ratio of inhibition by compound against MCF-7 cell line to inhibition by cisPt against MCF-7 cell line; assay type: functional, cell-based; conditions: Homo sapiens; in short: as §3
Calu-6 [14] = test: Ratio of inhibition by compound against Calu-6 cell line to inhibition by cisPt against Calu-6 cell line; assay type: functional, cell-based; conditions: Homo sapiens; in short: as §3
Thioredoxin reductase [15] = target: T1, Thioredoxin reductase; test: Inhibitory concentration against human thioredoxin reductase; assay type: protein assay
In short: (§4)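 Human TrxR purified from placenta, 5 nM in the DTNB assay or 30 nM in the Trx assay. Enzyme was preincubated 10 min at 25 °C in 100 mM potassium phosphate, 2 mM EDTA, pH 7.4, with NADPH and inhibitor (DMF stock; DMF controls). DTNB assay: 200 μM NADPH, started with 3 mM DTNB, A412. Trx assay: 100 μM NADPH, started with 20 μM hTrxC72S, A340. IC50 from dose–response curves, ≥3 determinations.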

Thioredoxin reductase [16] = target: T1, Thioredoxin reductase; test: Inhibitory concentration agains human thioredoxin reductase; assay type: protein assay; in short: as §4

`O=C(Cc1ccc2ccccc2c1)NNC(=O)c1ccc([N+](=O)[O-])o1` gave an IC50 (Thioredoxin reductase [1]) of 16 µM, an IC50 [2] of 4.1 µM and an IC50 (Thioredoxin reductase [3]) of 18 µM. The IC50 (Thioredoxin reductase [4]) was 215 µM.

Work on “2-(2-Amino-ethylamino)-N-(7-{2-[N'-(5-nitro-furan-2-carbonyl)-hydrazino]-2-oxo-ethyl}-naphthalen-2-yl)-acetamide; compound with GENERIC INORGANIC NEUTRAL COMPONENT [listing 1 of 2 here]” yielded an IC50 (SK-MEL-25 [5]) of 15.1 µM, an IC50 (Thioredoxin reductase [6]) of 38 µM and an IC50 (Thioredoxin reductase [7]) of 130 µM. It also gave a Ki (Thioredoxin reductase [8]) of 0.275 µM, an IC50 (MCF7 [9]) of 53.1 µM and an IC50 (Thioredoxin reductase [3]) of 0.11 µM. For the same compound, the IC50 (Thioredoxin reductase [10]) was 0.12 µM, the IC50 (Thioredoxin reductase [4]) was 145 µM and the IC50 (Calu-6 [11]) was 27.6 µM.

“2-(2-Amino-ethylamino)-N-(7-{2-[N'-(5-nitro-furan-2-carbonyl)-hydrazino]-2-oxo-ethyl}-naphthalen-2-yl)-acetamide; compound with GENERIC INORGANIC NEUTRAL COMPONENT [listing 2 of 2 here]” showed a Ratio (SK-MEL-25 [12]) of 3, a Ratio (MCF7 [13]) of 0.8 and a Ratio (Calu-6 [14]) of 15.3.

Compound `O=C1C=CC(=Nc2cc(Cl)c(O)c(Cl)c2)C=C1` [DICHLOROPHENOL INDOPHENOL] has an IC50 (Thioredoxin reductase [15]) of 25 µM.

With `O=C1C=CC(=O)c2c(O)ccc(O)c21` [NAPHTHAZALIN] the IC50 (Thioredoxin reductase [16]) was 20 µM.
